# SENP1 inh: human SENP1 catalytic domain inhibitors, primary screen, biochemical, FRET, uHTS | Sentrin-specific protease 1 (Homo sapiens), Q9P0U3 | recombinant SENP1 catalytic domain, CyPet-SUMO1-YPet FRET cleavage | inhibition, % at 10 µM | actives 0.21% (n = 360,000) | AID 624204, 2012;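 active = inhibition at least 30% at 10 µM, raw YFP signal under a set limit, fluorescence ratio 0.5 to 1.5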
# Target sequence (Q9P0U3 419-644 limits assumed): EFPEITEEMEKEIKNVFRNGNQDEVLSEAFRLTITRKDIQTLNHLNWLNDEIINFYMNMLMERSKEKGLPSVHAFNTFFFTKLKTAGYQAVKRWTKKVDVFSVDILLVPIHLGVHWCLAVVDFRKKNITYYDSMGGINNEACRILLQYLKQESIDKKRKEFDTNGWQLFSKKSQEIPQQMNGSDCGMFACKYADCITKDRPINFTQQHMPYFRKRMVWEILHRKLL
#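 Compound: 10 µM single point, 0.5% DMSO; Test system: hSENP1 catalytic domain, recombinant; Timing: 50 min reaction at room temperature; Technique: FRET, CFP and YFP emission; Control set: no-enzyme wells low, DMSO-plus-enzyme wells high control.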
# SENP7 block: SENP7 protease inhibitors, primary screen, biochemical, luminescence, uHTS; Sentrin-specific protease 7 (Homo sapiens), Q9BQF6; recombinant SENP7, Z-RLRGG-aminoluciferin luminescence, 40 min; inhibition, % at 5 µM; actives 1.5% (n = 330,000);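 active = inhibition above about 50% at the single test dose, limit read from the data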
# Platelet DG rel: inhibitors of platelet dense granule secretion, primary screen, cell-based, MLPCN, human platelets; human platelet-rich plasma, SFLLRN dense granule ATP release, luminescence; inhibition, %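 (compounds screened at 7.5 µM in platelet-rich plasma)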; actives 0.22% (n = 300,000); AID 1663, 2009;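 active = mean replicate score, as percent of positive control, at or above 50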
# SENP8 block-1: human SENP8 protease inhibitors, primary screen, biochemical, fluorescence, Nedd8 protein substrate, uHTS. Sentrin-specific protease 8 (Homo sapiens), Q96LD8. recombinant SENP8. inhibition, % at 20 µM. actives 0.64% (n = 360,000). AID 602440, 2012; in the data active = inhibition mostly above about 40%, no sharp cut-off; inactive = mostly below about 27%
# Target sequence (Q96LD8 whole entry, looked up): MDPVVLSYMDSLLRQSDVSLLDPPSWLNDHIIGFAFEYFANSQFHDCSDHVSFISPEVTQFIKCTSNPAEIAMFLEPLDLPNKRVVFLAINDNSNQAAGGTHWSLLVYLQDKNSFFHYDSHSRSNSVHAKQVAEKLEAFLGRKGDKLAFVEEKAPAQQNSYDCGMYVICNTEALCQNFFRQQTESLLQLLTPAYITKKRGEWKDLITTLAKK
# SENP8 block-2: SENP8 protease inhibitors, primary screen, biochemical, luminescence; purified SENP8, Z-RLRGG-aminoluciferin cleavage; AID 2540, 2010; Sentrin-specific protease 8 (Homo sapiens), Q96LD8; actives 1.2% (n = 330,000); inhibition, % at 10 µM; in the data active = inhibition above about 50%
# SENP6 block: SENP6 protease inhibitors, primary screen, biochemical, luminescence, uHTS; Sentrin-specific protease 6 (Homo sapiens), Q9GZR1; inhibition, % at 10 µM; actives 1.8% (n = 330,000); AID 2599, 2010; Recombinant SENP6 catalytic domain, aminoluciferin luminescence;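 active = inhibition above about 50% at the single tested dose, limit read from the data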
# SENP8 confirm: SENP8 protease inhibitors, retest, confirmation, biochemical, luminescence, single concentration; actives 40% (n = 6,200); inhibition, % at 12.5 µM; shares compounds with SENP7 block; Recombinant SENP8, Z-RLRGG-aminoluciferin luminescence, 60 min;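 active = mean inhibition across replicates above about 50%, limit read from the data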
# SENP6 conf: SENP6 protease inhibitors, confirmation, biochemical, luminescence, single concentration; actives 58% (n = 6,200); recombinant SENP6, Z-RLRGG-aminoluciferin luminescence; shares compounds with SENP7 block; inhibition, % at 12.5 µM; AID 488915, 2010
# SENP7 confirm: SENP7 protease inhibitors, retest, confirmation, biochemical, luminescence, single concentration; shares compounds with SENP7 block; recombinant SENP7, Z-RLRGG-aminoluciferin luminescence, 40 min; inhibition, % at 12.5 µM; actives 69% (n = 6,200); AID 488917, 2010
# Casp3 SENP sel: caspase-3 protease inhibitors, confirmation, selectivity assay for SENP inhibitor project, biochemical, single concentration. actives 60% (n = 6,200). purified caspase-3, Z-DEVD-aminoluciferin luminescence, 60 min. inhibition, % at 12.5 µM. shares compounds with SENP7 block;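 active = mean inhibition above about 50%, limit read from the data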
# Target sequence (P42574 28-227 limits assumed): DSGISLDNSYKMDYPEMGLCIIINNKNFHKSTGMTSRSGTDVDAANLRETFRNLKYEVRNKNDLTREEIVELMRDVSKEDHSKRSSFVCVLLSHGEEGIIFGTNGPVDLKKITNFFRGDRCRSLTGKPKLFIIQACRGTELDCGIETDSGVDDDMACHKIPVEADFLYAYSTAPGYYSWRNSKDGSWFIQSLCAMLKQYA
# Luc interf: luminescence interference (SENP counter-screen); Pre-incubated SENP8/Z-RLRGG-aminoluciferin, luciferase luminescence interference; inhibition, % at 12.5 µM; AID 488919; shares compounds with SENP7 block; actives 39% (n = 6,200);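 active = mean inhibition above about 50% when retested at one dose, limit read from the data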
# Hits are given with their value; . = inactive; / = no result shown; ! = not confirmed by another sample. Hits are enriched below; roughly 2.6% of the tested compounds scored in any of these assays.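 Rule for the calls, unless noted: active = mean inhibition above about 50% in the one-dose retest (limit read from the data); inactive = the rest.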
SMILES,SENP1 inh,SENP7 block,Platelet DG rel,SENP8 block-1,SENP8 block-2,SENP6 block,SENP8 confirm,SENP6 conf,SENP7 confirm,Casp3 SENP sel,Luc interf
O=C(c1ccc(S(=O)(=O)N2CCOCC2)cc1)N1CCCc2ccccc21,.,.,.,.,.,.,/,/,/,/,/
CC(=O)Nc1ccc2nc(NC(=O)c3ccc([N+](=O)[O-])s3)sc2c1,/,.,.,/,.,64,.,.,.,.,.
O=C(COC(=O)c1ccc([N+](=O)[O-])s1)c1ccc[nH]1,.,.,/,.,57,.,.,79,.,.,.
Cc1cc2c(cc1C)C(=O)NC(C)(C)C2,.,58.8,.,.,.,.,.,.,.,.,.
Cc1cccc(/C(N)=N/OC(=O)c2ccncc2)c1,.,92.4,.,.,75.4,89.0,78.9,84.2,95.8,91.9,79.8
COc1nc(-c2ccccc2)ccc1-c1noc(-c2cccs2)n1,.,.,.,.,.,.,/,/,/,/,/
Nc1cc(N)cc(-c2nc3ccccc3o2)c1,.,.,.,.,.,.,/,/,/,/,/
COc1ccc2nc(NC(=O)c3ccccc3O)sc2c1,.,82,.,.,86,84,.,.,70,60,.
Fc1ccc(-c2nnn3c2nc(NCc2ccccc2)c2ccccc23)cc1,.,.,.,.,.,.,/,/,/,/,/
COC(=O)CC1Oc2ccccc2N(Cc2ccc(C)cc2)C1=O (stereo not given),.,.,.,.,.,.,/,/,/,/,/
Cc1nn(C)c(=O)n1-c1ccc(OCc2ccccc2)cc1,.,75.8,.,.,.,73.5,55.0,55.5,85.9,89.6,69.4
C=C(C)c1cccc(C(C)(C)NC(=O)NCC2COCCO2)c1 (stereo not given),.,.,.,.,.,.,/,/,/,/,/
Cc1cccc(/C(N)=N/OC(=O)CCC2CCCCC2)c1,.,.,.,.,.,82.7,67.3,90.2,98.3,86.4,82.7
OC(c1cccc(Cl)c1)c1nc(-c2ccc(Cl)cc2)cs1 (stereo not given),.,/,/,.,/,/,/,/,/,/,/
Oc1cccc(/C=N/Nc2cc(N3CCCC3)nc(N3CCCC3)n2)c1,.,51,.,.,.,57,.,66,.,.,.
CC(C)OCCCNC(=O)c1cc2c(s1)CS(=O)(=O)C2,.,97.8,.,.,.,.,.,.,.,.,.
COC(=O)Nc1nnc(-c2ccncc2)s1,.,.,.,.,.,.,/,/,/,/,/
O=C(O)c1ccc(N/N=C/c2cn(Cc3ccccc3F)c3ccccc23)cc1,.,.,.,.,88,84,96,95,99,.,.
O=C1c2ccccc2-c2cccc(C(=O)N3CCCCC3)c21,.,.,.,.,.,.,/,/,/,/,/
COC(=O)c1nn(-c2ccc3c(c2)CCN3C(C)=O)cc1O,.,85,52,.,75,91,.,82,97,96,84
Cc1ccc(CN2CCN(c3ccccc3)CC2)o1,.,.,.,.,.,.,/,/,/,/,/
CCOc1ccc(/C=N/OCC(=O)Nc2ccc3c(c2)OCO3)cc1,.,.,.,.,.,.,/,/,/,/,/
COC(=O)c1cccc(NC(=O)c2ccc3c(c2)C(=O)N(CC2CCCO2)C3=O)c1 (stereo not given),.,.,.,.,.,.,/,/,/,/,/
O=C(O)CCN1C(=O)/C(=C\c2cccc(OCc3ccccc3)c2)SC1=S,.,.,.,.,96,96,.,.,.,.,.
COc1ccc(N2C(=O)NC(NC(=O)C(C)(C)C)(C(F)(F)F)C2=O)cc1 (stereo not given),.,.,.,.,.,.,/,/,/,/,/
SMILES,SENP1 inh,SENP7 block,Platelet DG rel,SENP8 block-1,SENP8 block-2,SENP6 block,SENP8 confirm,SENP6 conf,SENP7 confirm,Casp3 SENP sel,Luc interf
O=Cc1c(-c2ccccc2)cc2oc3ccccc3cc1-2,.,65,.,.,78,67,.,.,.,.,.
Cc1ccc(C(=O)OCC(=O)Nc2ccc3c(c2)OCO3)o1,.,.,.,.,.,.,/,/,/,/,/
COc1ccc(-c2cc3ccccc3[nH]2)cc1,.,61.4,.,.,.,52.8,.,.,66.2,.,.
Cc1ccc(O)c(-c2cc3ccccc3[nH]2)c1,.,53.1,.,.,.,70.8,61.5,62.1,82.6,.,71.0
CCN(CC)CCN1C(=O)Cn2c(C)c(C)c3cccc1c32,.,58!,.,.,.,.,.,.,.,.,.
O=C(Nc1ccc2c(c1)CCCN2C(=O)c1ccccc1)c1ccccc1,.,83,.,.,78,84,.,85,97,85,67
COc1ccc(OC)c(NC(=O)c2cc3n(n2)C(C(F)(F)F)CC(c2ccc4c(c2)OCO4)N3)c1 (stereo not given),.,.,.,.,.,.,/,/,/,/,/
O=C(Nc1ccc2c(c1)OCCO2)c1ccc(Br)cc1,.,61,.,.,59,71,71,70,90,68,.
Cc1cc(C)n2c(SCc3ccccc3Cl)nnc2n1,.,.,.,.,.,.,/,/,/,/,/
CC(=O)c1cccc(NC(=O)c2ccc(C)c(S(=O)(=O)N3CCOCC3)c2)c1,.,.,.,.,.,.,/,/,/,/,/
COc1ccc(-n2cc3ccc([N+](=O)[O-])cc3n2)cc1,.,86.9,.,.,78.3,78.0,.,50.7,71.6,59.4,.
Cc1nc(SCC(=O)Nc2ccc(S(=O)(=O)N3CCOCC3)cc2)c2c(C)c(C)sc2n1,.,.,/,.,.,.,/,/,/,/,/
CCc1ccc(NC(=O)c2ccc(-n3cncn3)c([N+](=O)[O-])c2)cc1,.,.,.,.,.,.,/,/,/,/,/
O=C(COC(=O)c1ccc([N+](=O)[O-])s1)NCc1ccc(F)cc1,.,52,.,.,67,76,.,85,.,.,.
Oc1ccc(Br)cc1C1Nc2ccccc2S1 (stereo not given),.,79.4,.,.,.,.,.,.,.,.,.
COc1ccccc1N1C(=O)N(C(C)=O)C2C1Nc1ccccc1N2C (stereo not given),.,.,.,.,.,70,.,.,.,.,.
